According to ChEMBL document CHEMBL1143237, “Sulfonamide-1,2,4-triazole derivatives as antifungal and antibacterial agents: synthesis, biological evaluation, lipophilicity, and conformational studies” (Bioorg Med Chem, 2008):
In brackets after ≈: the same amount, converted by molar mass.

Key:
Bacillus cereus = experiment: Antibacterial activity against Bacillus cereus ATCC 10907 after 24 hrs by microdilution test; settings: ATCC 10907, 24 h
Micrococcus luteus = experiment: Antibacterial activity against Micrococcus flavus ATCC 10240 after 24 hrs by microdilution test; assay type: functional; settings: ATCC 10240, 24 h
Procedure, shortened: (§1)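 Broth microdilution in LB medium in 96-well plates. Inoculum 1.0 × 10⁴ CFU per well, from a suspension set to 1.0 × 10⁵ CFU/ml in sterile saline. Compounds at […] µg/ml. Incubation 24 h at 28 °C. MIC is the lowest concentration with no visible growth under a binocular microscope. MBC by subculturing 2 µl into fresh broth for a further 72 h. OD540 read against blank. DMSO negative control.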

[1] = test system: Staphylococcus epidermidis; experiment: Antibacterial activity against Staphylococcus epidermidis ATCC 12228 after 24 hrs by microdilution test; assay type: functional; settings: ATCC 12228, 24 h
Procedure, shortened: as §1

Trichoderma viride = experiment: Antifungal activity against Trichoderma viride IAM 5061 after 72 hrs by microdilution test; assay type: functional
Procedure, shortened: (§2)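 Modified microdilution in malt broth. Spores were washed from malt agar with sterile 0.85% saline containing 0.1% Tween 80 and adjusted to about 1.0 × 10⁵ per well. Compounds were dissolved in DMSO and tested at […] µg/ml. Incubation 72 h at 28 °C. MIC is the lowest concentration with no visible growth under a binocular microscope. MFC by 2 µl subculture and a further 72 h at 28 °C.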

Aspergillus versicolor = experiment: Antifungal activity against Aspergillus versicolor ATCC 11730 after 72 hrs by microdilution test; assay type: functional; settings: ATCC 11730, 72 h
Procedure, shortened: as §2

[2] = Partition coefficient, log P of the compound; assay type: physicochemical; settings: octanol/water
Procedure, shortened: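 Calculated, not measured: AlogP, IAlogP, ClogP, Cosmo logP, mlogP, Kowwin and XlogP were computed and averaged.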

Escherichia coli = experiment: Antibacterial activity against Escherichia coli ATCC 35210 after 24 hrs by microdilution test; assay type: functional; settings: ATCC 35210, 24 h
Procedure, shortened: as §1

Aspergillus niger = experiment: Antifungal activity against Aspergillus niger ATCC 6275 after 72 hrs by microdilution test; assay type: functional; settings: ATCC 6275, 72 h
Procedure, shortened: as §2

Salmonella enteritidis = experiment: Antibacterial activity against Salmonella enteritidis ATCC 13076 after 24 hrs by microdilution test; assay type: functional, Salmonella enterica subsp. enterica serovar Enteritidis; settings: Salmonella enterica, ATCC 13076, 24 h
Procedure, shortened: as §1

Aspergillus ochraceus = experiment: Antifungal activity against Aspergillus ochraceus ATCC 12066 after 72 hrs by microdilution test; assay type: functional; settings: ATCC 12066, 72 h
Procedure, shortened: as §2

Enterobacter cloacae = experiment: Antibacterial activity against Enterobacter cloacae after 24 hrs by microdilution test; assay type: functional
Procedure, shortened: as §1

Salmonella typhimurium = experiment: Antibacterial activity against Salmonella Typhimurium ATCC 13311 after 24 hrs by microdilution test; assay type: functional, Salmonella enterica subsp. enterica serovar Typhimurium; settings: Salmonella enterica, ATCC 13311, 24 h
Procedure, shortened: as §1

Aspergillus flavus = experiment: Antifungal activity against Aspergillus flavus ATCC 9643 after 72 hrs by microdilution test; assay type: functional; settings: ATCC 9643, 72 h
Procedure, shortened: as §2

Talaromyces funiculosus = experiment: Antifungal activity against Penicillium funiculosum ATCC 36839 after 72 hrs by microdilution test; assay type: functional; settings: ATCC 36839, 72 h
Procedure, shortened: as §2

CCN(CC)S(=O)(=O)c1cc(OC)c(OC)cc1Cc1n[nH]c(=S)n1-c1ccc(Cl)cc1
MBC (Bacillus cereus): 150 µg/mL (≈ 302 µM)
MIC (Bacillus cereus): 150 µg/mL (≈ 302 µM)
MBC (Micrococcus luteus): 150 µg/mL (≈ 302 µM)
MIC (Micrococcus luteus): 150 µg/mL (≈ 302 µM)
MBC [1]: 150 µg/mL (≈ 302 µM)
MIC [1]: 150 µg/mL (≈ 302 µM)
MFC (Trichoderma viride): 100 µg/mL (≈ 201 µM)
MIC (Trichoderma viride): 50 µg/mL (≈ 101 µM)
MFC (Aspergillus versicolor): 150 µg/mL (≈ 302 µM)
MIC (Aspergillus versicolor): 100 µg/mL (≈ 201 µM)
logP [2]: 3.15
MBC (Escherichia coli): 150 µg/mL (≈ 302 µM)
MIC (Escherichia coli): 100 µg/mL (≈ 201 µM)
MFC (Aspergillus niger): 150 µg/mL (≈ 302 µM)
MIC (Aspergillus niger): 100 µg/mL (≈ 201 µM)
MBC (Salmonella enteritidis): 150 µg/mL (≈ 302 µM)
MIC (Salmonella enteritidis): 150 µg/mL (≈ 302 µM)
MFC (Aspergillus ochraceus): 150 µg/mL (≈ 302 µM)
MIC (Aspergillus ochraceus): 100 µg/mL (≈ 201 µM)
MBC (Enterobacter cloacae): 100 µg/mL (≈ 201 µM)
MIC (Enterobacter cloacae): 100 µg/mL (≈ 201 µM)
MBC (Salmonella typhimurium): 150 µg/mL (≈ 302 µM)
MIC (Salmonella typhimurium): 150 µg/mL (≈ 302 µM)
MFC (Aspergillus flavus): 150 µg/mL (≈ 302 µM)
MIC (Aspergillus flavus): 100 µg/mL (≈ 201 µM)
MFC (Talaromyces funiculosus): 150 µg/mL (≈ 302 µM)
MIC (Talaromyces funiculosus): 100 µg/mL (≈ 201 µM)
